Results from ChEMBL document CHEMBL1135657, “Novel dual inhibitors of AChE and MAO derived from hydroxy aminoindan and phenethylamine as potential treatment for Alzheimer's disease” (J Med Chem, 2002).

What was measured:
[1] = molecular target: T1, Amine oxidase [flavin-containing] B (Rattus norvegicus, UniProt P19643); assay: In vitro inhibitory concentration against Monoamine oxidase B of rat brain homogenates; value ranges from 0.3-1.2; type: tissue-based
T1 sequence (P19643 whole entry): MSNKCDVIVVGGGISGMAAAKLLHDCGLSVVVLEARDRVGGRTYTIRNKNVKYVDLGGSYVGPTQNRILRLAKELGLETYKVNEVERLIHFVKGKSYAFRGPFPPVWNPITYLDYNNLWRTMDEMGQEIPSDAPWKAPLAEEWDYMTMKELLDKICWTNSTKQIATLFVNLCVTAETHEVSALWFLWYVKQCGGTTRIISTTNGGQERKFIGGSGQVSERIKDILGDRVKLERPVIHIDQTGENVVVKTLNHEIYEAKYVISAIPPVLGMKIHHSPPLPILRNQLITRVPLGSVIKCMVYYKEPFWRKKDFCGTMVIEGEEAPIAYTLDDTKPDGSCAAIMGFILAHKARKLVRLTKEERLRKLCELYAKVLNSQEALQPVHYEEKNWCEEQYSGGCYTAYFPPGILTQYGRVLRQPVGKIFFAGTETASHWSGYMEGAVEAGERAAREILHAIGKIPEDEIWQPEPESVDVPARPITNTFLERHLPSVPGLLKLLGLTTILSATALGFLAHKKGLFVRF

[2] = molecular target: T2, Amine oxidase [flavin-containing] A (Rattus norvegicus, UniProt P21396); assay: In vitro inhibitory concentration against Monoamine oxidase A of rat brain homogenates; value ranges from 0.09-0.16; type: tissue-based
T2 sequence (P21396 whole entry): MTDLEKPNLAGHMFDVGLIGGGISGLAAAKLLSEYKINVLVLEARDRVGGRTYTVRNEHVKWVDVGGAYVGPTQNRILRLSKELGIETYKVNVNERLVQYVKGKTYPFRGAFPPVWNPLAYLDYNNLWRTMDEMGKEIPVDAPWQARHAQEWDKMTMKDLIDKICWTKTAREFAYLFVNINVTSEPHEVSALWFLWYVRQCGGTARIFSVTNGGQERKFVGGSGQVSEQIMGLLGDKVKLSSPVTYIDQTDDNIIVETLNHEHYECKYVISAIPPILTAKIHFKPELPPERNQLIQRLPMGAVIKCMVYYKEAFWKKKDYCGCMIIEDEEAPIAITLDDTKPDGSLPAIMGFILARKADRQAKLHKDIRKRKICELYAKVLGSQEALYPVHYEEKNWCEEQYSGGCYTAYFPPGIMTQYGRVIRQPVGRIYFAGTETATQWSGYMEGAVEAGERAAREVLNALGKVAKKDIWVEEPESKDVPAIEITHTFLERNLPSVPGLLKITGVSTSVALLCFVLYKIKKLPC

Acetylcholinesterase [3] = molecular target: T3, Acetylcholinesterase (Homo sapiens, UniProt P22303); assay: In vitro inhibitory concentration against purified Acetylcholinesterase of human erythrocytes; value ranges from 1.32-2.23
Butyrylcholinesterase [4] = molecular target: T4, Butyrylcholinesterase (Equus caballus, UniProt Q9N1N9); assay: In vitro inhibitory concentration against Butyrylcholinesterase of horse serum; value ranges from 0.73-0.77
Summary of the method: (§1)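 Ellman assay followed, with 200 µM butyrylthiocholine as substrate. Runs were in triplicate with four-point dose-response curves. IC50 and fiducial limits came from log concentration versus % inhibition.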

[5] = molecular target: T2, Amine oxidase [flavin-containing] A; assay: In vitro inhibitory concentration against Monoamine oxidase A of rat brain homogenates; value ranges from 4.7-16.8; type: tissue-based
[6] = molecular target: T1, Amine oxidase [flavin-containing] B; assay: In vitro inhibitory concentration against Monoamine oxidase B of rat brain homogenates; value ranges from 2.8-8.3; type: tissue-based
[7] = molecular target: T2, Amine oxidase [flavin-containing] A; assay: In vitro inhibitory concentration against Monoamine oxidase A of rat brain homogenates; value ranges from 14-340; type: tissue-based
[8] = molecular target: T1, Amine oxidase [flavin-containing] B; assay: In vitro inhibitory concentration against Monoamine oxidase B of rat brain homogenates; value ranges from 22-530; type: tissue-based
[9] = molecular target: T2, Amine oxidase [flavin-containing] A; assay: In vitro inhibitory concentration against Monoamine oxidase A of rat brain homogenates; value ranges from 0.1-0.9; type: tissue-based
Acetylcholinesterase [10] = molecular target: T3, Acetylcholinesterase; assay: In vitro inhibitory concentration against purified Acetylcholinesterase of human erythrocytes; value ranges from 0.79-0.93
[11] = molecular target: T1, Amine oxidase [flavin-containing] B; assay: In vitro inhibitory concentration against Monoamine oxidase B of rat brain homogenates; value ranges from 1.5-5.2; type: tissue-based
[12] = molecular target: T1, Amine oxidase [flavin-containing] B; assay: In vitro inhibitory concentration against Monoamine oxidase B of rat brain homogenates; value ranges from 0.11-0.57; type: tissue-based
Summary of the method: (§2)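 Rat brain homogenate (in 0.3 M sucrose) as enzyme source; compounds diluted 10⁻²M to 10⁻⁹M in 0.05 M phosphate buffer with 0.15 μM clorgyline; preincubated 60 min at 37 °C, then 10 μM ¹⁴C-phenylethylamine added for 20 min more; stopped with citric acid; metabolites extracted into toluene/ethyl acetate, scintillation counted; activity as % of control, tranylcypromine blank.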

[13] = molecular target: T2, Amine oxidase [flavin-containing] A; assay: In vitro inhibitory concentration against Monoamine oxidase A of rat brain homogenates; value ranges from 0.8-3.7; type: tissue-based
Acetylcholinesterase [14] = molecular target: T3, Acetylcholinesterase; assay: In vitro inhibitory concentration against purified Acetylcholinesterase of human erythrocytes; value ranges from 3.69-33.1
Butyrylcholinesterase [15] = molecular target: T4, Butyrylcholinesterase; assay: In vitro inhibitory concentration against Butyrylcholinesterase of horse serum; value ranges from 0.45-1.08; summary of the method: as §1
[16] = molecular target: T1, Amine oxidase [flavin-containing] B; assay: In vitro inhibitory concentration against Monoamine oxidase B of rat brain homogenates; value ranges from 75-200
Butyrylcholinesterase [17] = molecular target: T4, Butyrylcholinesterase; assay: In vitro inhibitory concentration against Butyrylcholinesterase of horse serum; value ranges from 0.28-0.30; summary of the method: as §1
Acetylcholinesterase [18] = molecular target: T3, Acetylcholinesterase; assay: In vitro inhibitory concentration against purified Acetylcholinesterase of human erythrocytes; value ranges from 26.2-5898
[19] = molecular target: T2, Amine oxidase [flavin-containing] A; assay: In vitro inhibitory concentration against Monoamine oxidase A of rat brain homogenates; value ranges from 12.1-17.6; type: tissue-based
Butyrylcholinesterase [20] = molecular target: T4, Butyrylcholinesterase; assay: In vitro inhibitory concentration against Butyrylcholinesterase of horse serum; value ranges from 1.19-8.56; summary of the method: as §1
Acetylcholinesterase [21] = molecular target: T3, Acetylcholinesterase; assay: In vitro inhibitory concentration against purified Acetylcholinesterase of human erythrocytes; value ranges from 13.6-27.3
[22] = molecular target: T1, Amine oxidase [flavin-containing] B; assay: In vitro inhibitory concentration against Monoamine oxidase B of rat brain homogenates; value ranges from 0.08-0.38; type: tissue-based; summary of the method: as §2
Acetylcholinesterase [23] = molecular target: T3, Acetylcholinesterase; assay: In vitro inhibitory concentration against purified Acetylcholinesterase of human erythrocytes; value ranges from 12.6-74.0
[24] = molecular target: T1, Amine oxidase [flavin-containing] B; assay: In vitro inhibitory concentration against Monoamine oxidase B of rat brain homogenates; value ranges from 9.5-17.2
[25] = molecular target: T2, Amine oxidase [flavin-containing] A; assay: In vitro inhibitory concentration against Monoamine oxidase A of rat brain homogenates; value ranges from 1.8-2.5; type: tissue-based
Butyrylcholinesterase [26] = molecular target: T4, Butyrylcholinesterase; assay: In vitro inhibitory concentration against Butyrylcholinesterase of horse serum; value ranges from 0.90-0.95; summary of the method: as §1
Butyrylcholinesterase [27] = molecular target: T4, Butyrylcholinesterase; assay: In vitro inhibitory concentration against Butyrylcholinesterase of horse serum; value ranges from 0.21-1.26; summary of the method: as §1
[28] = molecular target: T2, Amine oxidase [flavin-containing] A; assay: In vitro inhibitory concentration against Monoamine oxidase A of rat brain homogenates; value ranges from 2-8; type: tissue-based
Acetylcholinesterase [29] = molecular target: T3, Acetylcholinesterase; assay: In vitro inhibitory concentration against purified Acetylcholinesterase of human erythrocytes
Acetylcholinesterase [30] = molecular target: T3, Acetylcholinesterase; assay: In vitro inhibitory concentration against purified Acetylcholinesterase of human erythrocytes; value ranges from 7.5-19.5
[31] = molecular target: T1, Amine oxidase [flavin-containing] B; assay: In vitro inhibitory concentration against Monoamine oxidase B of rat brain homogenates; value ranges from 30-230; type: tissue-based
[32] = molecular target: T2, Amine oxidase [flavin-containing] A; assay: In vitro inhibitory concentration against Monoamine oxidase A of rat brain homogenates; value ranges from 150-320; type: tissue-based
[33] = molecular target: T2, Amine oxidase [flavin-containing] A; assay: In vitro inhibitory concentration against Monoamine oxidase A of rat brain homogenates; value ranges from 370-520; type: tissue-based
[34] = molecular target: T2, Amine oxidase [flavin-containing] A; assay: In vitro inhibitory concentration against Monoamine oxidase A of rat brain homogenates; value ranges from 1.3-5.6; type: tissue-based
[35] = molecular target: T1, Amine oxidase [flavin-containing] B; assay: In vitro inhibitory concentration against Monoamine oxidase B of rat brain homogenates; value ranges from 11-52; type: tissue-based
Butyrylcholinesterase [36] = molecular target: T4, Butyrylcholinesterase; assay: In vitro inhibitory concentration against Butyrylcholinesterase of horse serum; value ranges from 0.16-0.41; summary of the method: as §1
Acetylcholinesterase [37] = molecular target: T3, Acetylcholinesterase; assay: In vitro inhibitory concentration against purified Acetylcholinesterase of human erythrocytes; value ranges from 0.18-0.32

T3 sequence (P22303 whole entry): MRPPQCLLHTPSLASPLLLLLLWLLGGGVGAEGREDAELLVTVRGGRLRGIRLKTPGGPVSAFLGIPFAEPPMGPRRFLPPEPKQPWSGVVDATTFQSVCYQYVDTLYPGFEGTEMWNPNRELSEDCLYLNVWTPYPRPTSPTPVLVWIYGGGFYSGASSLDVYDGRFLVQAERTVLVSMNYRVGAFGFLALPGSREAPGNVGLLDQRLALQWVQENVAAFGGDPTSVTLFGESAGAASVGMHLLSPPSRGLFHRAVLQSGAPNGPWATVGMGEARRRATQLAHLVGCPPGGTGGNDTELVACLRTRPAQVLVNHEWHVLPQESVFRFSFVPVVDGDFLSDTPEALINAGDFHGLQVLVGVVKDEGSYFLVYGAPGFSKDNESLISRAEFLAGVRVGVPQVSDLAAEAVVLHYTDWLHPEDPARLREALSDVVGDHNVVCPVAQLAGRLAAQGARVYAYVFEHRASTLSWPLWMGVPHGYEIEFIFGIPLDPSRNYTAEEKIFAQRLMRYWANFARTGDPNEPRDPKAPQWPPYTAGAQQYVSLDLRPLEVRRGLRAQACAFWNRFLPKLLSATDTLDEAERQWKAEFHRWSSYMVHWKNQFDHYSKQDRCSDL
T4 sequence (Q9N1N9 whole entry): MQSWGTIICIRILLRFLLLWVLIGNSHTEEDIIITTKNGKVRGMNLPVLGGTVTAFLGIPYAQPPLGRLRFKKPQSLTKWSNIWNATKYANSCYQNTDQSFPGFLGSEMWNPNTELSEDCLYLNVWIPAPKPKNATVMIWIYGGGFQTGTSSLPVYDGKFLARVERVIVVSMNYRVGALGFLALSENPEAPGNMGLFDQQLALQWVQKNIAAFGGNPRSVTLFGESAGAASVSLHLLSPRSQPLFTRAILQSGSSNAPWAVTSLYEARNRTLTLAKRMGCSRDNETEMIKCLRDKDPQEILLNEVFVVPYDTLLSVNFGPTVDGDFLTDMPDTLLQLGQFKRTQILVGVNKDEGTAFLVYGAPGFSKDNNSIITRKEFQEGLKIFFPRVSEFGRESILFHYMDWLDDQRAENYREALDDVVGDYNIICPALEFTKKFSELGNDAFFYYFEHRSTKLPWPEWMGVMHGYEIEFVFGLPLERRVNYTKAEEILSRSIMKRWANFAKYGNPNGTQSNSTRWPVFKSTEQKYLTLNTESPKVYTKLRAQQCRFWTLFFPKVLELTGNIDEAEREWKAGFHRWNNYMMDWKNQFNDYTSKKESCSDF

C#CCN(C)C(C)Cc1cccc(OC(=O)N(C)C)c1 (configuration not stated)
IC50 [1]: 0.8 µM | IC50 [2]: 0.12 µM | IC50 (Acetylcholinesterase [3]): 1.64 µM | IC50 (Butyrylcholinesterase [4]): 0.75 µM

C#CCN(C)C(C)Cc1cccc(O)c1 (configuration not stated)
IC50 [5]: 8.9 µM | IC50 [6]: 4.8 µM

C#CCNCCc1cccc(O)c1
IC50 [7]: 67 µM | IC50 [8]: 107 µM

C#CCN(C)CCc1cccc(OC(=O)N(C)C)c1
IC50 [9]: 0.3 µM | IC50 (Acetylcholinesterase [10]): 0.85 µM | IC50 [11]: 2.8 µM

C#CCN(C)C(C)Cc1cccc(OC(=O)N(C)C2CCCCC2)c1 (configuration not stated)
IC50 [12]: 0.24 µM | IC50 [13]: 1.7 µM | IC50 (Acetylcholinesterase [14]): 8.67 µM | IC50 (Butyrylcholinesterase [15]): 0.67 µM

C#CCNC1CCc2ccc(OC(=O)N(C)CC)cc2C1 (configuration not stated)
IC50 [16]: 120 µM | IC50 (Butyrylcholinesterase [17]): 0.29 µM | IC50 (Acetylcholinesterase [18]): 204 µM

C#CCNC(C)Cc1cccc(OC(=O)N(C)CCC)c1 (configuration not stated)
IC50 [19]: 14.6 µM | IC50 (Butyrylcholinesterase [20]): 2.07 µM | IC50 (Acetylcholinesterase [21]): 19.1 µM | IC50 [22]: 0.17 µM

C#CCNC(C)Cc1cccc(OC(=O)N(C)CC)c1 (configuration not stated)
IC50 (Acetylcholinesterase [23]): 33.9 µM | IC50 [24]: 12.8 µM | IC50 [25]: 2.1 µM | IC50 (Butyrylcholinesterase [26]): 0.93 µM

C#CCN(C)[C@@H]1CCc2ccc(OC(=O)N(C)CC)cc21
IC50 (Butyrylcholinesterase [27]): 0.55 µM | IC50 [28]: 4 µM | IC50 (Acetylcholinesterase [29]): 1200 µM

C#CCN[C@@H]1CCc2ccc(OC(=O)N(C)CCCC)cc21
IC50 (Acetylcholinesterase [30]): 11.6 µM | IC50 [31]: 150 µM | IC50 [32]: 220 µM

C#CCN[C@H]1CCc2ccc(O)cc21
IC50 [33]: 440 µM

C#CCNCCc1cccc(OC(=O)N(C)C)c1
IC50 [34]: 2.7 µM | IC50 [35]: 24 µM | IC50 (Butyrylcholinesterase [36]): 0.21 µM | IC50 (Acetylcholinesterase [37]): 0.22 µM
